# Compound activity deposited in PubChem BioAssay by several laboratories.
# Hits are enriched below; roughly 4.6% of the tested compounds scored in any of these assays.
# DSG3 Ab inh: inhibitors of pemphigus antibody binding to DSG3, primary screen, biochemical, bead-based, flow cytometry, scFv-GFP | AID 588358, 2011 | Desmoglein-3 (Homo sapiens), P32926 | DSG3-coupled beads, scFv-anti-DSG3-GFP binding; hits give low values | 310,000 tested, 0.48% active | binding (percent of control), % at 10 µM;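 active means binding more than 3 SD below its plate's average and above zero; inconclusive means below that plate limit but binding exactly zero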;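 further: hits lower antibody fragment binding to DSG3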
# Target sequence (P32926 whole entry, looked up, the tested form may be a part): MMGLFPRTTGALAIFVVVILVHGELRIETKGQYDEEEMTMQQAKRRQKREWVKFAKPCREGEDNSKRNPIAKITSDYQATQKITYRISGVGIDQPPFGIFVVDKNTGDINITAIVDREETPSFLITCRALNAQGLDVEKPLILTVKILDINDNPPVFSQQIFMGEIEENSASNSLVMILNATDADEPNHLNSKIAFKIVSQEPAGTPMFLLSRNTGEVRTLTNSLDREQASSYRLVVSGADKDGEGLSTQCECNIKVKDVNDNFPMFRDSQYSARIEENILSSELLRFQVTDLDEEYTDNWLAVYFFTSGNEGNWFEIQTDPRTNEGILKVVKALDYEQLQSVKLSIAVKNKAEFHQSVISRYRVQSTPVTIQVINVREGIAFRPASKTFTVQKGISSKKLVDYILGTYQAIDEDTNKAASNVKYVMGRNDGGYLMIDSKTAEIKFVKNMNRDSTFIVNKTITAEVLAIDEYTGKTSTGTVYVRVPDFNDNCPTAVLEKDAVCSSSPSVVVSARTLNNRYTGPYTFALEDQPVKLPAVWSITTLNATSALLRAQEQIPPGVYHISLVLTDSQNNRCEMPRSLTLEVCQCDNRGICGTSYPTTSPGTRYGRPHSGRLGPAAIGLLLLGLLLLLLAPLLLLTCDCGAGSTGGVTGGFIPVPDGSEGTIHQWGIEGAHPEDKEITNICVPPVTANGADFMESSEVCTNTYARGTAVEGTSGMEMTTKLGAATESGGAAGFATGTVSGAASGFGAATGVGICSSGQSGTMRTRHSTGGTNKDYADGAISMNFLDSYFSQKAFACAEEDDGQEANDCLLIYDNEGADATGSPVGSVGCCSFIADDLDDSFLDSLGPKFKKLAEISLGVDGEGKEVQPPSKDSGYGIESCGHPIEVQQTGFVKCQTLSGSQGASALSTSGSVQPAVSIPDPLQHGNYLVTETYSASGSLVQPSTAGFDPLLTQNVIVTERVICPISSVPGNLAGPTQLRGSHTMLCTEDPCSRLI
# ALR inh: inhibitors of human ALR sulfhydryl oxidase, primary screen, biochemical, H2O2 detection, HRP-luminol luminescence, single point; 290,000 tested, 3.8% active; purified ALR, DTT oxidation; AID 485317, 2010; inhibition, % (concentration not given with the values);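 active means mean replicate inhibition above about 79%, with every replicate also reaching it, limit read from the data; inconclusive means only one of the two criteria met; inactive means mean below limit and not every replicate reaching it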
# Arr AP2 block: inhibitors of beta-arrestin/AP2 binding, primary screen, biochemical, GPCR trafficking, flow cytometry; beta-arrestin 1 C-terminal peptide binding to AP2 beta2-adaptin appendage (human); FITC-arrestin peptide / GST-AP2 beads; AP2 beta2 appendage carries R879A mutation; inhibition, % at 10 µM; 340,000 tested, 0.31% active; AID 504490, 2011;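 active means inhibition above a set limit, near 3 SD of compounds lacking own fluorescence, cut at about 54% in these data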;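 further: plate controls were DMSO wells for no effect and 5 µM unlabelled arrestin peptide for full effect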
#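 Measured by: flow cytometry, FL1 (488/535 nm); Material: AP2 appendage R879A on GSH beads; Evaluation: percent response; Timing: pre-incubation 12 min, peptide binding 1 h, room temperature; Also added: 50 nM FITC-arrestin peptide; Medium: PBS with 0.05% Tween 20 and 0.1% BSA.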
# PolyA inh: polyadenylation inhibitors in yeast reporter cells, primary screen, luminescence, S. cerevisiae; AID 1875, 2009; activity score, % at 12 µM; S. cerevisiae SKY197-pL101 polyadenylation reporter, beta-gal luminescence; efflux-impaired pdr1/pdr3 knockout yeast; score 100 = 6 SD above DMSO; 300,000 tested, 0.02% active;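 active means lowest replicate activity score at least 50, where 100 means six control SD above control mean; inconclusive means lowest score under 50 but half or more replicates reach 50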;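 further: yeast exposed to compound for 9 h at 30 °C; higher score means more reporter readthrough which indicates perturbed polyadenylation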
# NALP1 yeast inh: NALP1 inflammasome inhibitors in reconstituted yeast, colorimetric, S. cerevisiae, triplicate retest | S. cerevisiae NALP1/ASC/caspase-1 growth, X-gal OD620, 72 h | inhibition, % at 10 µM | 280,000 tested, 0.61% active | AID 2071, 2009; in the data active means inhibition mostly above about 24%, no sharp cut-off; inactive means mostly below about 32%
# NLRP3 yeast inh: NALP3 inflammasome inhibitors in reconstituted yeast, primary screen, luminescence, uHTS; 330,000 tested, 0.39% active; Yeast reconstituted NLRP3/ASC/caspase-1, beta-gal luminescence, 24 h; inhibition, % at 10 µM;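 active means inhibition of 50% or more; inactive means inhibition below 50%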;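 further: plate controls were induced DMSO wells for no effect and uninduced yeast grown without galactose for full effect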
# * = called active by the depositor; ? = inconclusive; · = no result given.
SMILES,DSG3 Ab inh,ALR inh,Arr AP2 block,PolyA inh,NALP1 yeast inh,NLRP3 yeast inh
C/C(=N\Nc1ccccc1)c1c(O)n(-c2ccccc2)c(=O)[nH]c1=O,112,99*,-1,-25,20,11
CC1Oc2cc3c(-c4c(O)cc(O)c5c(O)c6c(cc45)OC(C)C(C)C6=O)c(O)cc(O)c3c(O)c2C(=O)C1C (stereo not given),·,-24,7,-7,12,9
CC12C(C(=O)O)C1(c1ccccc1)C2C(=O)O (stereo not given),99,·,4,·,·,·
COc1ccc(N=Cc2c(O)n(-c3ccc(C)cc3)c(=O)[nH]c2=O)cc1,86,-5,-13,-6,-11,21
CCN1C[C@]2(COC)CC[C@H](O)[C@]34C1[C@](O)([C@@H](OC)[C@H]23)[C@@]1(O)C[C@H](OC)[C@H]2C[C@@H]4[C@@H]1[C@H]2OC,91,-4,1,·,·,21
O=C1/C(=C/c2cc3c(cc2Cl)OCO3)N2CCC1CC2,·,-4,·,-23,47*,8
C=CCN1C(=O)/C(=C/c2ccc3c(c2)CCCN3CCC)C(=O)NC1=S,198,99*,23,-9,24,9
Cc1ccc2c(c1)=C/C(=C\c1c(O)[nH]c(=S)[nH]c1=O)C(=O)N=2,·,97*,·,21,15,12
CCN1C(=O)/C(=C\c2ccc([N+](=O)[O-])s2)C(=O)NC1=S,·,·,·,·,-3,·
O=C(Cc1ccccc1)Oc1cccc(N2C(=O)CCC2=O)c1,103,-8,-1,5,2,-6
Cc1ccc(/C=C2/C(=O)NC(=O)N(Cc3ccc(F)cc3)C2=O)o1,·,·,·,13,·,13
C=C1C(=O)O[C@@H]2C[C@@H](C)[C@@H]3C4OC4C(=O)[C@@]3(C)[C@@H](O)[C@H]12 (stereo not given in full),101,98*,9,?,-13,17
Cn1c(O)c(C(=O)c2ccccc2)c(=O)n(C)c1=O,103,46,-5,4,·,13
CCCN1CCc2cccc3c2[C@H]1Cc1ccc(O)c(O)c1-3,·,99*,20,1,·,27
c1ccc(Nc2ccc(Nc3ccccc3)cc2)cc1,100,98*,29,·,·,42
O=C(N/N=C/c1c(O)n(Cc2ccc(F)cc2)c(=O)[nH]c1=O)c1ccccc1,103,12,-8,5,-9,5
Cc1cc(/C=C2\C(=O)NC(=O)N(c3ccc(F)cc3)C2=O)c(C)n1-c1ccc(C(=O)O)cc1,95,98*,4,-9,12,10
COc1cc2c(cc1O)CC1c3c(cc(O)c(OC)c3-2)CCN1C (stereo not given),98,99*,-10,-11,-3,25
CC1([N+](=O)[O-])COP(=O)(NC2CC2)OC1 (stereo not given),104,·,-8,·,·,·
CC(CC(C)(C)N1CC1)=NNC(=O)Nc1cccc2ccccc12,·,·,-7,·,·,·
O=C1NC(=O)N(c2ccccc2)C(=O)/C1=C/C=C/c1ccco1,89,97*,-15,-14,·,1
CCN(CC)c1ccc(N=Cc2c(O)n(-c3cc(OC)ccc3OC)c(=O)[nH]c2=O)cc1,110,95*,15,0,-9,19
O=C1/C(=C/c2cc([N+](=O)[O-])ccc2Cl)N2CCC1CC2,99,2,12,-4,-10,31
ClCCNc1nc2ccc(Cl)cc2[nH]1,·,98*,13,-1,-9,12
O=C(O)CCC(=O)NCCC1=c2ccccc2=N/C1=C\c1c(O)n(Cc2ccc(F)cc2)c(=S)[nH]c1=O,67*,24,20,-15,9,1
SMILES,DSG3 Ab inh,ALR inh,Arr AP2 block,PolyA inh,NALP1 yeast inh,NLRP3 yeast inh
CCCCCn1c(=O)c(C(=O)NC(C)c2ccccc2)c(O)c2ccccc21 (stereo not given),103,-9,29,0,7,31
Cc1ccc(-c2nc(CS(=O)CC(=O)N3CCC4(CC3)OCCO4)c(C)o2)cc1 (stereo not given),107,99*,2,-17,·,-2
CCCC/C(=N\O)c1c[nH]c2ccccc12,98,89*,30,-1,7,49
Cc1ccc(/C=C2\C(=O)NC(=O)N(CCc3ccc(F)cc3)C2=O)s1,114,96*,3,-6,10,-5
O=C(OCc1ccccc1)N1CCC2CC1c1cc(N3Cc4ccccc4-n4nncc4C3)ccc12 (stereo not given),100,·,·,·,·,·
COC(=O)C1=C(c2ccc(OC)c(OC)c2)C[C@@H]2CC[C@H]1N2C(=O)NCc1cccc2ccccc12,102,-6,13,·,·,11
Cc1cccc(N/N=C/c2c(O)[nH]c(=S)[nH]c2=O)c1,100,100*,3,0,·,5
CCN(CC)c1ccc(CNCCc2ccccc2F)cc1,·,99*,40,10,-14,26
COc1cc(OC)cc(-n2nc(C(=O)N3CCC4(CC3)OCCO4)c3ccccc3c2=O)c1,98,·,24,·,0,11
O=C1NC(=S)N(c2ccc(Cl)cc2)C(=O)/C1=C/N1CCN(C(=O)c2ccco2)CC1,103,97*,-4,-6,-1,27
CCOP(=O)(OCC)C(O)c1ccc(N(C)C)cc1 (stereo not given),·,86*,-10,-25,6,18
CCCCN1C(=O)/C(=C/c2ccc(N3CCCCCC3)cc2)C(=O)NC1=S,·,9,·,7,18,13
CN1C(=O)C(=Cc2ccccc2OCc2ccc(Cl)cc2)C(=O)N(C)C1=O,85,49,-5,13,44*,36
COC(=O)c1ccccc1OP1(=O)COc2ccccc2OC1,87,99*,6,16,-35,5
COc1ccc(OC(=O)N(C)C[C@H]2OCc3cnnn3CCCC(=O)N([C@H](C)CO)C[C@H]2C)cc1,100,·,·,·,·,·
Cc1ccc(C)c(Cn2c(C(=O)O)c(C=O)c3ccccc32)c1,96,0,-15,10,28*,1
CN1C(=O)C(Cc2ccccc2)C(=O)N(C)C1=O,103,·,-17,·,·,·
CC(=O)OC(C)(C)/C=C/C(=O)[C@](C)(O)C1[C@H](O)C[C@@]2(C)C3CC=C4C(C[C@H](O)C(=O)C4(C)C)[C@]3(C)C(=O)C[C@]12C (stereo not given in full),100,4,10,·,·,15
O=C1NC(=S)N(c2ccc(F)cc2)C(=O)/C1=C/c1ccco1,·,93*,·,-6,-3,24
CCC1(CCC(C)C)C(=O)NC(=S)NC1=O,123,·,15,·,·,·
NNCc1ccccc1,106,·,-8,·,·,·
CN(C)S(=O)(=O)c1cc(NC(=O)COC(=O)Cc2ccccc2)ccc1Cl,88*,·,-7,-6,12,10
